According to ChEMBL document CHEMBL4689842, “EUbOPEN Chemogenomics Library wave 1” (2021):

How the values were obtained:
U2OS [1] = assay: Multiplex assay against U2OS; assay type: toxicity, cell-based; conditions: human
Method in brief: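 Phenotypes for tubulin, mitochondrial mass and membrane permeability are expressed as per cents of healthy-nucleus cells. Cells were stained live at seeding with Hoechst33342, BioTracker Green Microtubule Cytoskeleton Dye, MitoTracker Red and Annexin V Alexa Fluor 680, then imaged after compound addition on a CQ1 microscope at 37°C and 5% CO2. Machine-learning gating in CellPathfinder separated Hoechst high-intensity objects from normal cells, divided normal cells by nuclear state (healthy, pyknosed, fragmented) and divided pyknosed cells into mitotic or apoptotic.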

U2OS [2] = assay: Incucyte cell viability with U2OS; assay type: toxicity, cell-based; conditions: human, 10 µM, compound concentration 10 uM; also: filed as whole numbers so only -1 and 0 and 1 occur
[3] = 12 h, 1 µM, compound concentration 1 uM, replicate 1
[4] = 12 h, 1 µM, compound concentration 1 uM, replicate 2
[5] = 12 h, 10 µM, compound concentration 10 uM, replicate 1
[6] = 12 h, 10 µM, compound concentration 10 uM, replicate 2
[7] = 24 h, 1 µM, compound concentration 1 uM, replicate 1
[8] = 24 h, 1 µM, compound concentration 1 uM, replicate 2
[9] = 24 h, 10 µM, compound concentration 10 uM, replicate 1
[10] = 24 h, 10 µM, compound concentration 10 uM, replicate 2
[11] = 48 h, 1 µM, compound concentration 1 uM, replicate 1
[12] = 48 h, 1 µM, compound concentration 1 uM, replicate 2
[13] = 48 h, 10 µM, compound concentration 10 uM, replicate 1
[14] = 48 h, 10 µM, compound concentration 10 uM, replicate 2

C[C@@H](Oc1cc(-n2cnc3ccc(CN4CCN(C)CC4)cc32)sc1C(N)=O)c1ccccc1C(F)(F)F [GSK-461364]
Population Apoptotic (%) (U2OS [1]; [3]): 55% | Population Fragmented Nuclei (%) (U2OS [1]; [3]): 13% | Population Healthy Nuclei (%) (U2OS [1]; [3]): 70% | Population Hoechst High Intensity Objects (%) (U2OS [1]; [3]): 7% | Population Membrane Permeable-Phenotype (%) (U2OS [1]; [3]): 7% | Population Mitochondria Different-Phenotype (%) (U2OS [1]; [3]): 60% | Population Mitotic Cells (%) (U2OS [1]; [3]): 45% | Population Normal (%) (U2OS [1]; [3]): 92% | Population Pyknosed Nuclei (%) (U2OS [1]; [3]): 15% | Population Tubulin-Different-Phenotype (%) (U2OS [1]; [3]): 84% | Total Cell Count (U2OS [1]; [3]): 153 | Population Apoptotic (%) (U2OS [1]; [4]): 12% | Population Fragmented Nuclei (%) (U2OS [1]; [4]): 12% | Population Healthy Nuclei (%) (U2OS [1]; [4]): 71% | Population Hoechst High Intensity Objects (%) (U2OS [1]; [4]): 4% | Population Membrane Permeable-Phenotype (%) (U2OS [1]; [4]): 12% | Population Mitochondria Different-Phenotype (%) (U2OS [1]; [4]): 35% | Population Mitotic Cells (%) (U2OS [1]; [4]): 87% | Population Normal (%) (U2OS [1]; [4]): 95% | Population Pyknosed Nuclei (%) (U2OS [1]; [4]): 16% | Population Tubulin-Different-Phenotype (%) (U2OS [1]; [4]): 30% | Population Apoptotic (%) (U2OS [1]; [5]): 58% | Population Fragmented Nuclei (%) (U2OS [1]; [5]): 14% | Population Healthy Nuclei (%) (U2OS [1]; [5]): 40% | Population Hoechst High Intensity Objects (%) (U2OS [1]; [5]): 9% | Population Membrane Permeable-Phenotype (%) (U2OS [1]; [5]): 81% | Population Mitochondria Different-Phenotype (%) (U2OS [1]; [5]): 100% | Population Mitotic Cells (%) (U2OS [1]; [5]): 41% | Population Normal (%) (U2OS [1]; [5]): 90% | Population Pyknosed Nuclei (%) (U2OS [1]; [5]): 44% | Population Tubulin-Different-Phenotype (%) (U2OS [1]; [5]): 100% | Total Cell Count (U2OS [1]; [5]): 137 | Population Apoptotic (%) (U2OS [1]; [6]): 40% | Population Fragmented Nuclei (%) (U2OS [1]; [6]): 13% | Population Healthy Nuclei (%) (U2OS [1]; [6]): 55% | Population Membrane Permeable-Phenotype (%) (U2OS [1]; [6]): 71% | Population Mitotic Cells (%) (U2OS [1]; [6]): 59% | Population Pyknosed Nuclei (%) (U2OS [1]; [6]): 31% | Population Apoptotic (%) (U2OS [1]; [7]): 78% | Population Fragmented Nuclei (%) (U2OS [1]; [7]): 16% | Population Healthy Nuclei (%) (U2OS [1]; [7]): 65% | Population Hoechst High Intensity Objects (%) (U2OS [1]; [7]): 6% | Population Membrane Permeable-Phenotype (%) (U2OS [1]; [7]): 8% | Population Mitochondria Different-Phenotype (%) (U2OS [1]; [7]): 65% | Population Mitotic Cells (%) (U2OS [1]; [7]): 21% | Population Normal (%) (U2OS [1]; [7]): 93% | Population Pyknosed Nuclei (%) (U2OS [1]; [7]): 17% | Population Tubulin-Different-Phenotype (%) (U2OS [1]; [7]): 91% | Population Apoptotic (%) (U2OS [1]; [8]): 50% | Population Fragmented Nuclei (%) (U2OS [1]; [8]): 14% | Population Healthy Nuclei (%) (U2OS [1]; [8]): 68% | Population Hoechst High Intensity Objects (%) (U2OS [1]; [8]): 4% | Population Membrane Permeable-Phenotype (%) (U2OS [1]; [8]): 18% | Population Mitochondria Different-Phenotype (%) (U2OS [1]; [8]): 35% | Population Mitotic Cells (%) (U2OS [1]; [8]): 50% | Population Normal (%) (U2OS [1]; [8]): 95% | Population Tubulin-Different-Phenotype (%) (U2OS [1]; [8]): 28% | Population Apoptotic (%) (U2OS [1]; [9]): 90% | Population Fragmented Nuclei (%) (U2OS [1]; [9]): 23% | Population Healthy Nuclei (%) (U2OS [1]; [9]): 21% | Population Hoechst High Intensity Objects (%) (U2OS [1]; [9]): 8% | Population Membrane Permeable-Phenotype (%) (U2OS [1]; [9]): 92% | Population Mitochondria Different-Phenotype (%) (U2OS [1]; [9]): 100% | Population Mitotic Cells (%) (U2OS [1]; [9]): 9% | Population Normal (%) (U2OS [1]; [9]): 91% | Population Pyknosed Nuclei (%) (U2OS [1]; [9]): 54% | Population Tubulin-Different-Phenotype (%) (U2OS [1]; [9]): 100% | Total Cell Count (U2OS [1]; [9]): 138 | Population Apoptotic (%) (U2OS [1]; [10]): 82% | Population Fragmented Nuclei (%) (U2OS [1]; [10]): 10% | Population Healthy Nuclei (%) (U2OS [1]; [10]): 47% | Population Hoechst High Intensity Objects (%) (U2OS [1]; [10]): 6% | Population Membrane Permeable-Phenotype (%) (U2OS [1]; [10]): 90% | Population Mitotic Cells (%) (U2OS [1]; [10]): 17% | Population Normal (%) (U2OS [1]; [10]): 93% | Population Pyknosed Nuclei (%) (U2OS [1]; [10]): 41% | Population Apoptotic (%) (U2OS [1]; [11]): 71% | Population Fragmented Nuclei (%) (U2OS [1]; [11]): 22% | Population Healthy Nuclei (%) (U2OS [1]; [11]): 51% | Population Hoechst High Intensity Objects (%) (U2OS [1]; [11]): 10% | Population Membrane Permeable-Phenotype (%) (U2OS [1]; [11]): 18% | Population Mitochondria Different-Phenotype (%) (U2OS [1]; [11]): 57% | Population Mitotic Cells (%) (U2OS [1]; [11]): 28% | Population Normal (%) (U2OS [1]; [11]): 89% | Population Pyknosed Nuclei (%) (U2OS [1]; [11]): 25% | Population Tubulin-Different-Phenotype (%) (U2OS [1]; [11]): 85% | Total Cell Count (U2OS [1]; [11]): 246 | Population Apoptotic (%) (U2OS [1]; [12]): 47% | Population Fragmented Nuclei (%) (U2OS [1]; [12]): 10% | Population Healthy Nuclei (%) (U2OS [1]; [12]): 68% | Population Hoechst High Intensity Objects (%) (U2OS [1]; [12]): 5% | Population Membrane Permeable-Phenotype (%) (U2OS [1]; [12]): 27% | Population Mitochondria Different-Phenotype (%) (U2OS [1]; [12]): 25% | Population Mitotic Cells (%) (U2OS [1]; [12]): 52% | Population Normal (%) (U2OS [1]; [12]): 94% | Population Pyknosed Nuclei (%) (U2OS [1]; [12]): 20% | Population Tubulin-Different-Phenotype (%) (U2OS [1]; [12]): 30% | Total Cell Count (U2OS [1]; [12]): 128 | Population Apoptotic (%) (U2OS [1]; [13]): 98% | Population Fragmented Nuclei (%) (U2OS [1]; [13]): 27% | Population Healthy Nuclei (%) (U2OS [1]; [13]): 14% | Population Hoechst High Intensity Objects (%) (U2OS [1]; [13]): 11% | Population Membrane Permeable-Phenotype (%) (U2OS [1]; [13]): 100% | Population Mitochondria Different-Phenotype (%) (U2OS [1]; [13]): 94% | Population Mitotic Cells (%) (U2OS [1]; [13]): 1% | Population Normal (%) (U2OS [1]; [13]): 88% | Population Pyknosed Nuclei (%) (U2OS [1]; [13]): 58% | Population Tubulin-Different-Phenotype (%) (U2OS [1]; [13]): 100% | Total Cell Count (U2OS [1]; [13]): 138 | Population Apoptotic (%) (U2OS [1]; [14]): 82% | Population Fragmented Nuclei (%) (U2OS [1]; [14]): 20% | Population Healthy Nuclei (%) (U2OS [1]; [14]): 43% | Population Hoechst High Intensity Objects (%) (U2OS [1]; [14]): 8% | Population Membrane Permeable-Phenotype (%) (U2OS [1]; [14]): 97% | Population Mitochondria Different-Phenotype (%) (U2OS [1]; [14]): 100% | Population Mitotic Cells (%) (U2OS [1]; [14]): 17% | Population Normal (%) (U2OS [1]; [14]): 91% | Population Pyknosed Nuclei (%) (U2OS [1]; [14]): 36% | Total Cell Count (U2OS [1]; [14]): 108 | Growth Rate (U2OS [2]; 6 h, replicate number 1, timepoint 6 hours): 1 | Growth Rate (U2OS [2]; 12 h, replicate number 1, timepoint 12 hours): 0 | Growth Rate (U2OS [2]; 18 h, replicate number 1, timepoint 18 hours): 0 | Growth Rate (U2OS [2]; 24 h, replicate number 1, timepoint 24 hours): 0
